According to the M2OR odorant receptor database:
Positions count from the first letter of the chain named.

What was measured:
Conditions in all cases: stereoisomer not certain
[1] = target: T1, OR52I1 (Homo sapiens) (UniProt Q8NGK6)
T1 sequence (whole entry): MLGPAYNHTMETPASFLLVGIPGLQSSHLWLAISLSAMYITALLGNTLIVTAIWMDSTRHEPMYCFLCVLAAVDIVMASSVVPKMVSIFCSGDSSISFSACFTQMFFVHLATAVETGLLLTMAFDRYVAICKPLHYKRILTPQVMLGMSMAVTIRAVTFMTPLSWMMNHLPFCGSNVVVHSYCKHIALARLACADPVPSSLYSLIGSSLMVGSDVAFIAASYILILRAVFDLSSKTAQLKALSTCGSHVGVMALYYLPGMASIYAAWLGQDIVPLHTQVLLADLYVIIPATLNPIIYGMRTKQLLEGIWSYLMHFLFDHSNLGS
Method in brief: (§1)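 Assay methods differ from source to source, frequently being transient luciferase assays in mammalian cell lines. For each receptor–molecule pair, the label responsive (active) applies when the original authors judged the measured signal statistically different from baseline, and non-responsive (inactive) applies otherwise.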

[2] = target: T2, OR52I2 (Homo sapiens) (UniProt Q8NH67)
T2 sequence (whole entry): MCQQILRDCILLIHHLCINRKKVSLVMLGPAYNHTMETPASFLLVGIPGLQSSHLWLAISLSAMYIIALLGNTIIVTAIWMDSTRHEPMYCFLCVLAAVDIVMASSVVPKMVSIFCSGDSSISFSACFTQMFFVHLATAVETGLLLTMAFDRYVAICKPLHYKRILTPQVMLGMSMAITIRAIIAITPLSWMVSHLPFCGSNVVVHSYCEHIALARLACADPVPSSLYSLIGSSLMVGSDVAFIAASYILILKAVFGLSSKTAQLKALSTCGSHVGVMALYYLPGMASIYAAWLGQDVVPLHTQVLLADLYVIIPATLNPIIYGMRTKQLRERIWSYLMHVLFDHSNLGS
Method in brief: as §1

[3] = target: OR52J3 (Homo sapiens) (UniProt Q8NH60)
OR52J3 (Homo sapiens), sequence (Q8NH60 whole entry): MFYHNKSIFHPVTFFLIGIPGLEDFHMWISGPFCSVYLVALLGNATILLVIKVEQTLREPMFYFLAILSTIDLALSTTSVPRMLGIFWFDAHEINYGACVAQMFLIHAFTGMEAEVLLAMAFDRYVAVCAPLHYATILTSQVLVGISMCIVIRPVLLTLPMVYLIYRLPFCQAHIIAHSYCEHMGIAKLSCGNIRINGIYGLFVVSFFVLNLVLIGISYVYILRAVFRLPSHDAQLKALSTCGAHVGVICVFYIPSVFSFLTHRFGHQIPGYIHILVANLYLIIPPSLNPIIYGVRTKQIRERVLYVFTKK
Method in brief: as §1

[4] = target: T3, OR52K1 (Homo sapiens) (UniProt Q8NGK4)
T3 sequence (whole entry): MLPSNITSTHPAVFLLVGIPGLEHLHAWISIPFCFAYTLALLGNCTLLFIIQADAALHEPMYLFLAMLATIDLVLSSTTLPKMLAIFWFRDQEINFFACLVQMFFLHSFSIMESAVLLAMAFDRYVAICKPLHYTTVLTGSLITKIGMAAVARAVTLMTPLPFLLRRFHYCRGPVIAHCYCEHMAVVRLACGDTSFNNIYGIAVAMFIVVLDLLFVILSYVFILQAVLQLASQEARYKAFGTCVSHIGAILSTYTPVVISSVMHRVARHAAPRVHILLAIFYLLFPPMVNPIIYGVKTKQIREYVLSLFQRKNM
Method in brief: as §1

[5] = target: T4, OR52K2 (Homo sapiens) (UniProt Q8NGK3)
T4 sequence (whole entry): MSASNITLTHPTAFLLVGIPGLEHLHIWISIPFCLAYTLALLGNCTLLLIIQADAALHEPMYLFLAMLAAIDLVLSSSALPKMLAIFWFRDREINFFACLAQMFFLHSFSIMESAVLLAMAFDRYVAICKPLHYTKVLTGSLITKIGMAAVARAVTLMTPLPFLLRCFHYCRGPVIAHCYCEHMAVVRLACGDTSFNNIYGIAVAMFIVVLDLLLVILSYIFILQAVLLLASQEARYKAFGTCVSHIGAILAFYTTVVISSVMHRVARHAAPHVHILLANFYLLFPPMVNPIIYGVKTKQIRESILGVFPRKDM
Method in brief: as §1

[6] = target: T5, OR52L1 (Homo sapiens) (UniProt Q8NGH7)
T5 sequence (whole entry): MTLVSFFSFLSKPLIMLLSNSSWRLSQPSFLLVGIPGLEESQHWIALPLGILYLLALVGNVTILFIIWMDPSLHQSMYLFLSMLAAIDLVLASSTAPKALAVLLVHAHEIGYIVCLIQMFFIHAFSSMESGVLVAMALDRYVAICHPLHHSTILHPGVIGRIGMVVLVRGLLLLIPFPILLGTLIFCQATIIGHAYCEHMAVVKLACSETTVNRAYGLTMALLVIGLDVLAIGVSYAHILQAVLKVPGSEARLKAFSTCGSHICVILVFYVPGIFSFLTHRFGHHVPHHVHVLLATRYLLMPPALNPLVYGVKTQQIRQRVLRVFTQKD
Method in brief: as §1

[7] = target: T6, OR52M1 (Homo sapiens) (UniProt Q8NGK5)
T6 sequence (whole entry): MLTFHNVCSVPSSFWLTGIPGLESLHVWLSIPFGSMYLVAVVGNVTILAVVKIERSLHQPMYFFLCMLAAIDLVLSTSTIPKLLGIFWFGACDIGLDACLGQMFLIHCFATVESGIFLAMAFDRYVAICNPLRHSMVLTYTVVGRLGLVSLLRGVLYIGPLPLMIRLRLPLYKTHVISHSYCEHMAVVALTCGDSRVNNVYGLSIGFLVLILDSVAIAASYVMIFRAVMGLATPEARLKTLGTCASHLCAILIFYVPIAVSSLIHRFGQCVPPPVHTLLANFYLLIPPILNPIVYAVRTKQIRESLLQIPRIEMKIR
Method in brief: as §1

[8] = target: T7, OR52N1 (Homo sapiens) (UniProt Q8NH53)
T7 sequence (whole entry): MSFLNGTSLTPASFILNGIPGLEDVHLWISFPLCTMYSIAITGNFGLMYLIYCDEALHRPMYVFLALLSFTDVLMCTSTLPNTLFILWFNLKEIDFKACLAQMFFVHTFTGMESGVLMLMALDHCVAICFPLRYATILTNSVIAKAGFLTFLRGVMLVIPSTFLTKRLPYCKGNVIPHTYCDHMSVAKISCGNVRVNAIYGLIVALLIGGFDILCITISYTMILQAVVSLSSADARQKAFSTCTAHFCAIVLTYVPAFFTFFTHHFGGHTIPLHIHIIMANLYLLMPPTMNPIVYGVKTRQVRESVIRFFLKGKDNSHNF
Method in brief: as §1

[9] = target: T8, OR52N2 (Homo sapiens) (UniProt Q8NGI0)
T8 sequence (whole entry): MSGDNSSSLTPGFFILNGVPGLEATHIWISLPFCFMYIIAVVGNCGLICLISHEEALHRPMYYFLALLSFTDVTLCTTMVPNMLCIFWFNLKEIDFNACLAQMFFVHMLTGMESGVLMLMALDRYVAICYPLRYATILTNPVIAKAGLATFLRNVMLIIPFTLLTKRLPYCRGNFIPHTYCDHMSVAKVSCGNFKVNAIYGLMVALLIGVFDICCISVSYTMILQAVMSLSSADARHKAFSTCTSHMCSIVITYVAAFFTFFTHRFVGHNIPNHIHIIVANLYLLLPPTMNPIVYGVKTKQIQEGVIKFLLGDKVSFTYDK
Method in brief: as §1

[10] = target: T9, OR52N4 (Homo sapiens) (UniProt Q8NGI2)
T9 sequence (whole entry): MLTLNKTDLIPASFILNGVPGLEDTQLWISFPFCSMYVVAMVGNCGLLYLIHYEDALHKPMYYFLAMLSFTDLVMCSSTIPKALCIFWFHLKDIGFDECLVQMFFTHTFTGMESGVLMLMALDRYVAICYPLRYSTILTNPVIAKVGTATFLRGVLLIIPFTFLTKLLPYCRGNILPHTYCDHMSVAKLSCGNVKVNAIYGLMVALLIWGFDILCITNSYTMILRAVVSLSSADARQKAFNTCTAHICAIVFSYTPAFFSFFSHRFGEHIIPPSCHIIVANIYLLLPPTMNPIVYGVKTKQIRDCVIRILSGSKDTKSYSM
Method in brief: as §1

[11] = target: T10, OR52N5 (Homo sapiens) (UniProt Q8NH56)
T10 sequence (whole entry): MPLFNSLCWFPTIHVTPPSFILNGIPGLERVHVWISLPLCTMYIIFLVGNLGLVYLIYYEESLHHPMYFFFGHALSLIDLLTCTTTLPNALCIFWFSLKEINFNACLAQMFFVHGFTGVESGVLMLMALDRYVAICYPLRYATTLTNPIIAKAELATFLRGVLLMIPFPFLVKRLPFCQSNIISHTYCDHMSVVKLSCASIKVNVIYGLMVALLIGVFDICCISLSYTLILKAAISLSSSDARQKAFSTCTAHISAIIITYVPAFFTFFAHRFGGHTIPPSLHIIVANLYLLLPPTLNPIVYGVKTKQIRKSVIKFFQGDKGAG
Method in brief: as §1

[12] = target: T11, OR52R1 (Homo sapiens) (UniProt Q8NGF1)
T11 sequence (whole entry): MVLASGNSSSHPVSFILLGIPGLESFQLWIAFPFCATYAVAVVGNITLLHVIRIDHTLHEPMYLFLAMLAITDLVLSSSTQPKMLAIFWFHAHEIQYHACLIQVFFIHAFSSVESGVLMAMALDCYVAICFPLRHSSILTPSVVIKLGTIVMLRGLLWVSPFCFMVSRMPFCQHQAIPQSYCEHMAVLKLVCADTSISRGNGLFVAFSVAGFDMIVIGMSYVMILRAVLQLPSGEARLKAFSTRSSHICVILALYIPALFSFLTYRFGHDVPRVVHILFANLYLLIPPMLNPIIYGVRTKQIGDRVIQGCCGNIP
Method in brief: as §1

[13] = target: T12, OR52W1 (Homo sapiens) (UniProt Q6IF63)
T12 sequence (whole entry): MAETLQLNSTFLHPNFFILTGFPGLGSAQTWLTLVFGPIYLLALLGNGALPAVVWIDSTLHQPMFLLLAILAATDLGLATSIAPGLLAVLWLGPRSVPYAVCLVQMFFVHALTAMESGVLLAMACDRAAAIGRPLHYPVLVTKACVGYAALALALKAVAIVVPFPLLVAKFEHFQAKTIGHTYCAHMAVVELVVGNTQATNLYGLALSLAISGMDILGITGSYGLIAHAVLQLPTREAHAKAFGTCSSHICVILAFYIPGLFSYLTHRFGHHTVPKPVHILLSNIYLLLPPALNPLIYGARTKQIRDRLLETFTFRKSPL
Method in brief: as §1

[14] = target: T13, OR56A1 (Homo sapiens) (UniProt Q8NGH5)
T13 sequence (whole entry): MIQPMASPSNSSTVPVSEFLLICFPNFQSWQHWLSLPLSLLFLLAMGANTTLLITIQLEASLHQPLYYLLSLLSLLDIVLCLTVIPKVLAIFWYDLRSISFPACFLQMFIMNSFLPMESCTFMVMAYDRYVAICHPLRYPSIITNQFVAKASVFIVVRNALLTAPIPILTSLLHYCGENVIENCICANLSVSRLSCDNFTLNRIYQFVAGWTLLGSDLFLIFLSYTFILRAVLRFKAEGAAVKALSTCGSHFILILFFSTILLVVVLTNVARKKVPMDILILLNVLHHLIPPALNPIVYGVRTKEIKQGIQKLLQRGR
Method in brief: as §1

[15] = target: T14, OR56A3 (Homo sapiens) (UniProt Q8NH54)
T14 sequence (whole entry): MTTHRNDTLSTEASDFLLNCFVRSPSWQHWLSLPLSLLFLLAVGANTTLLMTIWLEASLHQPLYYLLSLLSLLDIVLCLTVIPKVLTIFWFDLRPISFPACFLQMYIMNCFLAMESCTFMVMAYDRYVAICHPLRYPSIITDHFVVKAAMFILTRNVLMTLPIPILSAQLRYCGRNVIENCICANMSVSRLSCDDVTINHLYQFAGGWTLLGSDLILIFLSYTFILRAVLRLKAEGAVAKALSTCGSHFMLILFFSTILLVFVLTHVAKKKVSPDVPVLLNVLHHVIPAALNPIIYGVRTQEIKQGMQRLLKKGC
Method in brief: as §1

[16] = target: T15, OR56A5 (Homo sapiens) (UniProt P0C7T3)
T15 sequence (whole entry): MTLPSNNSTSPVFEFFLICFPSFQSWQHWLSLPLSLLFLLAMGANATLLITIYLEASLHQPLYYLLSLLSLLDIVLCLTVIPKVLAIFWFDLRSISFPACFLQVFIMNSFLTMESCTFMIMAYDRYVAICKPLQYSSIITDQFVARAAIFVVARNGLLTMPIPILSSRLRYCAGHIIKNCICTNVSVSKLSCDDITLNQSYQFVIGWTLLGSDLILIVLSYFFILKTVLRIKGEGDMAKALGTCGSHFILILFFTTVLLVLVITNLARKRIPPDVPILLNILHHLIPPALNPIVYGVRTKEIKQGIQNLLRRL
Method in brief: as §1

[17] = target: T16, OR56B1 (Homo sapiens) (UniProt Q8NGI3)
T16 sequence (whole entry): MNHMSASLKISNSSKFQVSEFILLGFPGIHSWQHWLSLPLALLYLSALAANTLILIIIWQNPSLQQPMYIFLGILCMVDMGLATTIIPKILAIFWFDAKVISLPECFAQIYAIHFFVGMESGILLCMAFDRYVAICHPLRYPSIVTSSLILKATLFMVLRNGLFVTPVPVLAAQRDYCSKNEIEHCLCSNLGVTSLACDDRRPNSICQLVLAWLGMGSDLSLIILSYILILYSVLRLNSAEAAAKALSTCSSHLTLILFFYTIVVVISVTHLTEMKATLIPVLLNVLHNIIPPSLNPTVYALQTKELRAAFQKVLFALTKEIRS
Method in brief: as §1

[18] = target: T17, OR52L1 (Homo sapiens) (UniProt Q8NGH7); remark: listed apart in the source
T17 sequence (whole entry): T5 sequence (whole entry) with R140C, R161C, T183K, R297W
Method in brief: as §1

[19] = target: T18, OR56A4 (Homo sapiens) (UniProt Q8NGH8)
T18 sequence (whole entry): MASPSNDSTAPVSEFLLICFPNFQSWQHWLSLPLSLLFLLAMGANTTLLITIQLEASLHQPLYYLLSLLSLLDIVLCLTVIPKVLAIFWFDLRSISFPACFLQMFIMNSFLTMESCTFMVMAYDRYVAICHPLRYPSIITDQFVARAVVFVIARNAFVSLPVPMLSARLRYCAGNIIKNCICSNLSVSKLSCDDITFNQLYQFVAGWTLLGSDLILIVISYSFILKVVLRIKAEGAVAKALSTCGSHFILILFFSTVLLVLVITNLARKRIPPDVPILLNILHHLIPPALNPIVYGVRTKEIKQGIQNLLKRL
Method in brief: as §1

Compound	odorant receptor agonist call [1]	odorant receptor agonist call [2]	odorant receptor agonist call [3]	odorant receptor agonist call [4]	odorant receptor agonist call [5]	odorant receptor agonist call [6]	odorant receptor agonist call [7]	odorant receptor agonist call [8]	odorant receptor agonist call [9]	odorant receptor agonist call [10]	odorant receptor agonist call [11]	odorant receptor agonist call [12]	odorant receptor agonist call [13]	odorant receptor agonist call [14]	odorant receptor agonist call [15]	odorant receptor agonist call [16]	odorant receptor agonist call [17]	odorant receptor agonist call [18]	odorant receptor agonist call [19]
Cc1cnc(C)c(C)n1	inactive	inactive	inactive	inactive	inactive	inactive	inactive	inactive	inactive	inactive	inactive	inactive	inactive	inactive	inactive	inactive	inactive	–	–
CCCCC(S)C(C)CO (stereo not given)	inactive	inactive	inactive	inactive	inactive	–	inactive	inactive	inactive	inactive	active	inactive	inactive	inactive	inactive	inactive	inactive	active	inactive
